ChEMBL document CHEMBL1130286, “Nicotinamide derivatives as a new class of gastric H+/K(+)-ATPase inhibitors. 1. Synthesis and structure-activity relationships of N-substituted 2-(benzhydryl- and benzylsulfinyl)nicotinamides” (J Med Chem, 1997)
One block for each molecule: values may come before it. Active and inactive are the calls of the source. No cut-off for these calls is given here.

How the values were obtained:
[1] = tested on: Potassium-transporting ATPase (Oryctolagus cuniculus); assay: Percent inhibition of [14C]aminopyrine (AP) accumulation in dibutyryl cAMP stimulated rbbit parietal cells at 10 uM
Rattus norvegicus [2] = assay: Percent inhibition of histamine induced gastric acid secretion in pylorus-ligated rats at 100 mg/Kg intraduodenal dose; Not effective; settings: Stomach
[3] = t1/2 is the time taken for the conversion of nicotinamides to isothiazolopyridine at pH=1.0; assay type: ADME
Outline: (§1)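 Compound from a 10 µM DMSO solution was diluted into 100 mM HCl (pH 1) or pH-adjusted McIlvaine buffer (pH 3-7) containing Triton. Mixtures were incubated at 37 °C for various times. Remaining compound was measured by reversed-phase C18 HPLC (CH₃CN/10 mM phosphate pH 7.0) with UV detection at 254 nm, and half-lives were determined from these time points.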

Rattus norvegicus [4] = species: Rattus norvegicus; assay: Inhibition of histamine induced gastric acid secretion in pylorus-ligated rats; assay type: functional; settings: Stomach
Outline: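 Male Wistar rats (~200 g) were fasted 24 h with water allowed, 4-7 per group. Under urethane (1 g/kg) the pylorus was ligated, and drug or vehicle was given intraduodenally right after ligation. Histamine (30 mg/kg) was given sc 30 min later. After 3 h, gastric juice volume was measured and acid titrated to pH 7 with 0.01 N NaOH. Total acid output versus controls gave percent inhibition.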

[5] = target: Potassium-transporting ATPase (Sus scrofa, UniProt P19156); assay: Inhibition of porcine gastric H+/K+ ATPase; assay type: tissue-based, Stomach
Potassium-transporting ATPase, sequence (P18434 whole entry): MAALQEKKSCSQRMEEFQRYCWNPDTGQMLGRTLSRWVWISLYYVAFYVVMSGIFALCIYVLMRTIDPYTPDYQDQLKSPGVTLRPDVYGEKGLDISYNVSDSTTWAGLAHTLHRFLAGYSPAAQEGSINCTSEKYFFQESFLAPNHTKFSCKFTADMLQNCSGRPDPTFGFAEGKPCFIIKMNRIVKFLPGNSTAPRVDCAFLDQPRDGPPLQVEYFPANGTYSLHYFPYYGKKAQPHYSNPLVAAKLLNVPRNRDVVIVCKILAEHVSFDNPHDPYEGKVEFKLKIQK
Potassium-transporting ATPase, sequence (P19156 whole entry): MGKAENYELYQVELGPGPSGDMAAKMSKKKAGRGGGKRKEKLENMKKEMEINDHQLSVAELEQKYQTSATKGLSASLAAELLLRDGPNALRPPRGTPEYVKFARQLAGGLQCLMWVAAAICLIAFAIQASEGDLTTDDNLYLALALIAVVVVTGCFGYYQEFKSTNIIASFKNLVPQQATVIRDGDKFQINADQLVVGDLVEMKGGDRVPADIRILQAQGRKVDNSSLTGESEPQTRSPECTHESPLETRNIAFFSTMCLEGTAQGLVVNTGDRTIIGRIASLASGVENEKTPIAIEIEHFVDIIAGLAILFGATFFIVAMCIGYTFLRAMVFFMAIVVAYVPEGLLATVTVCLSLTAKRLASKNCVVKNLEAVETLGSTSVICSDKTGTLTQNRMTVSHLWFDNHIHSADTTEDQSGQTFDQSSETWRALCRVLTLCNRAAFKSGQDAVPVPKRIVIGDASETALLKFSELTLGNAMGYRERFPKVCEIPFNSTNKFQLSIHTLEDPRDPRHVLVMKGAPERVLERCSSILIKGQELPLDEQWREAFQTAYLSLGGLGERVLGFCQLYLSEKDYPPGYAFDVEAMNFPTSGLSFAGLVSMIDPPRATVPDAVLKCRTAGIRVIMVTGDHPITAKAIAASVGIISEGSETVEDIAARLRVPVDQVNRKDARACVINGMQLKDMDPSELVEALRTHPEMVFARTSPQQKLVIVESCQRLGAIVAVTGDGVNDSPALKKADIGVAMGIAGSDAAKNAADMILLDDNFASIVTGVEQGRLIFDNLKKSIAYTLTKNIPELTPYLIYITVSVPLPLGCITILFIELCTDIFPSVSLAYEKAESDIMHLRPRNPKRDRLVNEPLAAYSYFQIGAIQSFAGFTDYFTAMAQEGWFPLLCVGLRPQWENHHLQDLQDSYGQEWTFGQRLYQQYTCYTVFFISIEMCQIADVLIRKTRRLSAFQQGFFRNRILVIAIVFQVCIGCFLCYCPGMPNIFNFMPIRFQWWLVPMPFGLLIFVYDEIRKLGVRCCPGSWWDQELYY
Outline: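 Porcine gastric microsomes (15 µg protein) were preincubated 30 min at 37 °C with compound in 50 mM Tris-HCl pH 7.4, 4 mM MgCl₂ and 5 µg/mL gramicidin, with or without 20 mM KCl. Reaction was started with 2 mM ATP (final) and run 20 min at 37 °C, then stopped with trichloroacetic acid. Released phosphate was measured by the Sanui method. Activity was the K⁺-dependent rate, with the K⁺-free rate subtracted.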

[6] = t1/2 is the time taken for the conversion of nicotinamides to isothiazolopyridine at pH=3.0; assay type: ADME
Outline: as §1

[7] = target: Potassium-transporting ATPase (Oryctolagus cuniculus); assay: Inhibition of [14C]aminopyrine (AP) accumulation stimulated by dibutyryl cyclic AMP in isolated rabbit parietal cells
[8] = t1/2 is the time taken for the conversion of nicotinamides to isothiazolopyridine at pH=5.0; assay type: ADME
Outline: as §1

Rattus norvegicus [9] = assay: Percent inhibition of histamine induced gastric acid secretion in pylorus-ligated rats at 100 mg/Kg intraduodenal dose; settings: Stomach
Rattus norvegicus [10] = assay: Percent inhibition of histamine induced gastric acid secretion in pylorus-ligated rats at 3 mg/Kg intraduodenal dose; settings: Stomach
Oryctolagus cuniculus [11] = species: Oryctolagus cuniculus; assay: Percent inhibition of [14C]aminopyrine (AP) accumulation stimulated by dibutyryl cyclic AMP in isolated rabbit parietal cells; assay type: functional
Outline: (§2)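 Parietal cells were isolated from rabbit gastric tissue, and the cell-rich fraction (1-2 × 10⁷ cells/300 µL) was put in Earle's balanced salt solution. The medium held 5.6 kBq [¹⁴C]aminopyrine, 25 mM HEPES-NaOH pH 7.4, 0.2% BSA and test compound. Cells were stimulated with 1 mM dbcAMP at 37 °C for 30 min under 95% O₂/5% CO₂, then centrifuged, solubilized and scintillation-counted. Counts with 0.1 mM dinitrophenol were subtracted, and IC50 came from regression lines.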

Rattus norvegicus [12] = assay: Percent inhibition of histamine induced gastric acid secretion in pylorus-ligated rats at 10 mg/Kg intraduodenal dose; settings: Stomach
Rattus norvegicus [13] = assay: Percent inhibition of histamine induced gastric acid secretion in pylorus-ligated rats at 100 mg/Kg […] dose; Not effective; assay type: functional, organism-based; settings: Stomach
Oryctolagus cuniculus [14] = species: Oryctolagus cuniculus; assay: Percent inhibition of [14C]aminopyrine (AP) accumulation stimulated by dibutyryl uM; Not effective; assay type: functional
Outline: as §2

Oryctolagus cuniculus [15] = species: Oryctolagus cuniculus; assay: Percent inhibition of [14C]aminopyrine (AP) accumulation stimulated by dibutyryl uM; assay type: functional
Outline: as §2

[16] = t1/2 is the time taken for the conversion of nicotinamides to isothiazolopyridine at pH=7.0; assay type: ADME
Outline: as §1

- inhibition [1]: 47.6%
Structure (SMILES): O=C(Nc1c2ccccc2nc2ccccc12)c1cccnc1[S+]([O-])C(c1ccccc1)c1ccccc1 (stereo not given)

- inhibition [1]: 43.7%
Structure (SMILES): O=C(Nc1cccnc1)c1cccnc1[S+]([O-])C(c1ccccc1)c1ccccc1 (stereo not given)
- inhibition (Rattus norvegicus [2]): inactive

- half-life [3]: < 1.2 min
- IC50 [5]: > 100 µM
- half-life [6]: 0.71 h
- IC50 [7]: 0.45 µM
Structure (SMILES): CCOc1cc(OC)ccc1C[S+]([O-])c1ncccc1C(=O)Nc1ccncc1 (stereo not given)
- ED50 (Rattus norvegicus [4]): 19 mg/kg

- inhibition [1]: 1.3%
Structure (SMILES): CC(C)CNC(=O)c1cccnc1[S+]([O-])C(c1ccccc1)c1ccccc1 (stereo not given)

- half-life [3]: < 1.2 min
- half-life [8]: 17.4 min
- IC50 [5]: 7.3 µM
- half-life [6]: < 0.03 h
- IC50 [7]: 1.2 µM
Structure (SMILES): COc1cc(OC)c(C[S+]([O-])c2ncccc2C(=O)Nc2ccncc2)c(OC)c1 (stereo not given)
- ED50 (Rattus norvegicus [4]): 6.8 mg/kg

- half-life [3]: < 1.2 min
- IC50 [5]: > 100 µM
- half-life [6]: 3.3 h
- IC50 [7]: 1.7 µM
Structure (SMILES): COc1ccc(C[S+]([O-])c2ncccc2C(=O)Nc2ccncc2)c(OCCF)c1 (stereo not given)
- ED50 (Rattus norvegicus [4]): 8.1 mg/kg

- half-life [3]: < 1.2 min
- inhibition [1]: 32.5%
- IC50 [5]: > 100 µM
- half-life [6]: 0.14 h
Structure (SMILES): COc1cc(OC)c(OC)cc1C[S+]([O-])c1ncccc1C(=O)Nc1ccncc1 (stereo not given)
- inhibition in vivo at 100 mg/kg (Rattus norvegicus [9]): 21.7%

- inhibition [1]: 58.3%
Structure (SMILES): CN(C)c1ccc(NC(=O)c2cccnc2[S+]([O-])C(c2ccccc2)c2ccccc2)cc1 (stereo not given)

- IC50 [7]: 1.5 µM
Structure (SMILES): Cc1ccc(C(c2ccc(C)cc2)[S+]([O-])c2ncccc2C(=O)Nc2ccncc2)cc1 (stereo not given)
- inhibition in vivo at 100 mg/kg (Rattus norvegicus [9]): 48.1%

- inhibition [1]: 5%
Structure (SMILES): O=C(Nc1ccccc1)c1cccnc1[S+]([O-])C(c1ccccc1)c1ccccc1 (stereo not given)

- inhibition [1]: 57.4%
Structure (SMILES): Nc1ccc(NC(=O)c2cccnc2[S+]([O-])C(c2ccccc2)c2ccccc2)cc1 (stereo not given)

- half-life [3]: < 1.2 min
- IC50 (Oryctolagus cuniculus [11]): 2 µM
- half-life [6]: 2.75 h
Structure (SMILES): COCOCCOc1cc(OC)ccc1C[S+]([O-])c1ncccc1C(=O)Nc1ccncc1 (stereo not given)
- inhibition in vivo at 3 mg/kg (Rattus norvegicus [10]): 14.4%
- inhibition in vivo at 10 mg/kg (Rattus norvegicus [12]): 76.6%

- half-life [3]: < 1.2 min
- IC50 [5]: > 100 µM
- half-life [6]: 0.49 h
- IC50 [7]: 0.4 µM
Structure (SMILES): CCOc1ccc(C[S+]([O-])c2ncccc2C(=O)Nc2ccncc2)c(OCC)c1 (stereo not given)
- ED50 (Rattus norvegicus [4]): 11.2 mg/kg

- IC50 [5]: 0.22 µM
Structure (SMILES): O=c1c2cccnc2sn1-c1ccncc1

- half-life [3]: 39.6 min
- IC50 [5]: > 100 µM
- half-life [6]: 38.5 h
- IC50 [7]: 26 µM
Structure (SMILES): COc1cccc(OC)c1C[S+]([O-])c1ncccc1C(=O)Nc1ccncc1 (stereo not given)
- inhibition in vivo at 10 mg/kg (Rattus norvegicus [12]): 12.7%
- inhibition in vivo at 100 mg/kg (Rattus norvegicus [9]): 60.7%

- IC50 [5]: 0.53 µM
Structure (SMILES): CC(C)Cn1sc2ncccc2c1=O

- IC50 [5]: 0.19 µM
Structure (SMILES): O=c1c2cccnc2sn1-c1ccccc1

- half-life [3]: < 1.2 min
- half-life [6]: 1.78 h
- IC50 [7]: 59 µM
Structure (SMILES): COc1ccc(C[S+]([O-])c2ncccc2C(=O)Nc2ccncc2)c(OCCO)c1 (stereo not given)

- inhibition [1]: 74.1%
Structure (SMILES): Cc1ccc(C(c2ccc(C)cc2)[S+]([O-])c2ncccc2C(=O)Nc2cccc3ncccc23)cc1 (stereo not given)
- inhibition in vivo at 100 mg/kg (Rattus norvegicus [9]): 30.4%

- inhibition [1]: 24.4%
Structure (SMILES): Cc1ccc2cccc(NC(=O)c3cccnc3[S+]([O-])C(c3ccccc3)c3ccccc3)c2n1 (stereo not given)

Structure (SMILES): O=C(NC1CCN(Cc2ccccc2)CC1)c1cccnc1[S+]([O-])C(c1ccccc1)c1ccccc1 (stereo not given)
- inhibition (Rattus norvegicus [13]): inactive

- inhibition [1]: 61.8%
Structure (SMILES): O=C(Nc1ccc2ncccc2c1)c1cccnc1[S+]([O-])C(c1ccccc1)c1ccccc1 (stereo not given)
- inhibition in vivo at 100 mg/kg (Rattus norvegicus [9]): 21.7%

Structure (SMILES): O=C(Nc1cnccn1)c1cccnc1[S+]([O-])C(c1ccccc1)c1ccccc1 (stereo not given)
- inhibition (Oryctolagus cuniculus [14]): inactive

- half-life [3]: < 1.2 min
- IC50 (Oryctolagus cuniculus [11]): 2.2 µM
- half-life [6]: 8.25 h
Structure (SMILES): COCOc1cc(OC)ccc1C[S+]([O-])c1ncccc1C(=O)Nc1ccncc1 (stereo not given)
- inhibition in vivo at 100 mg/kg (Rattus norvegicus [9]): 37.7%

Structure (SMILES): O=C(Nc1ccccn1)c1cccnc1[S+]([O-])C(c1ccccc1)c1ccccc1 (stereo not given)
- Inhibition (Oryctolagus cuniculus [15]): 8%

- half-life [3]: < 1.2 min
- half-life [8]: 257 min
- IC50 [5]: > 100 µM
- half-life [6]: 0.09 h
- IC50 [7]: 0.46 µM
Structure (SMILES): COc1cc(C)c(C[S+]([O-])c2ncccc2C(=O)Nc2ccncc2)c(OC)c1 (stereo not given)
- ED50 (Rattus norvegicus [4]): 5.7 mg/kg

- half-life [3]: 4.2 min
- half-life [6]: 28.8 h
- IC50 [7]: 1.9 µM
Structure (SMILES): COc1cc(OC)c(C[S+]([O-])c2ncccc2C(=O)Nc2ccncc2)cc1Br (stereo not given)
- inhibition in vivo at 100 mg/kg (Rattus norvegicus [9]): 34.8%

- half-life [8]: 70.2 min
- half-life [16]: 23.1 h
Structure (SMILES): COc1ccnc(C[S+]([O-])c2nc3ccc(OC(F)F)cc3[nH]2)c1OC (stereo not given) [PANTOPRAZOLE]

Structure (SMILES): COc1ncccc1NC(=O)c1cccnc1[S+]([O-])C(c1ccccc1)c1ccccc1 (stereo not given)
- inhibition (Oryctolagus cuniculus [14]): inactive

Structure (SMILES): Cc1c(OCC(F)(F)F)ccnc1C[S+]([O-])c1nc2ccccc2[nH]1 (stereo not given) [LANSOPRAZOLE]
- half-life [8]: 16.8 min
- half-life [16]: 6.08 h

- half-life [3]: 27 min
- inhibition [1]: 19.6%
- half-life [6]: 116 h
Structure (SMILES): COc1ccc(C[S+]([O-])c2ncccc2C(=O)Nc2ccncc2)c(OC)c1OC (stereo not given)

- half-life [3]: 7.2 min
- IC50 [5]: > 100 µM
- half-life [6]: 11.6 h
- IC50 [7]: 16.6 µM
Structure (SMILES): COc1ccc(C[S+]([O-])c2ncccc2C(=O)Nc2ccncc2)c(OC)c1C (stereo not given)

- half-life [3]: < 1.2 min
- half-life [8]: 2310 min
- half-life [16]: > 100 h
- IC50 [5]: > 100 µM
- half-life [6]: 0.84 h
- IC50 [7]: 0.59 µM
Structure (SMILES): COc1ccc(C[S+]([O-])c2ncccc2C(=O)Nc2ccncc2)c(OC)c1 (stereo not given)
- ED50 (Rattus norvegicus [4]): 4.2 mg/kg

Structure (SMILES): O=C(Nc1cccc2ccccc12)c1cccnc1[S+]([O-])C(c1ccccc1)c1ccccc1 (stereo not given)
- inhibition (Oryctolagus cuniculus [14]): inactive

- inhibition [1]: 14.7%
Structure (SMILES): O=C(Nc1nccs1)c1cccnc1[S+]([O-])C(c1ccccc1)c1ccccc1 (stereo not given)

- half-life [8]: 19.2 min
- half-life [16]: 10.5 h
Structure (SMILES): COc1ccc2[nH]c([S+]([O-])Cc3ncc(C)c(OC)c3C)nc2c1 (stereo not given) [OMEPRAZOLE]
- ED50 (Rattus norvegicus [4]): 4.1 mg/kg

- inhibition [1]: 68.6%
Structure (SMILES): Cc1cc(C)c2ccc(NC(=O)c3cccnc3[S+]([O-])C(c3ccccc3)c3ccccc3)nc2n1 (stereo not given)
- inhibition (Rattus norvegicus [2]): inactive

- inhibition [1]: 55%
Structure (SMILES): O=C(Nc1ccncc1)c1cccnc1[S+]([O-])C(c1ccccc1)c1ccccc1 (stereo not given)
- inhibition in vivo at 100 mg/kg (Rattus norvegicus [9]): 30.2%

- inhibition [1]: 93.5%
Structure (SMILES): CN(C)CCc1ccc(NC(=O)c2cccnc2[S+]([O-])C(c2ccccc2)c2ccccc2)cc1 (stereo not given)
- Inhibition (Oryctolagus cuniculus [15]): 7.4%

- half-life [3]: 128 min
- inhibition [1]: 33.1%
Structure (SMILES): COc1ccc(C[S+]([O-])c2ncccc2C(=O)Nc2ccncc2)cc1 (stereo not given)
- inhibition in vivo at 100 mg/kg (Rattus norvegicus [9]): 44.4%

Structure (SMILES): O=C(Nc1ncccn1)c1cccnc1[S+]([O-])C(c1ccccc1)c1ccccc1 (stereo not given)
- inhibition (Oryctolagus cuniculus [14]): inactive

- half-life [3]: 462 min
- inhibition [1]: 11.3%
Structure (SMILES): COc1cc(C[S+]([O-])c2ncccc2C(=O)Nc2ccncc2)cc(OC)c1OC (stereo not given)
